Measured values from different studies.
Compare with care: the assays were run in different laboratories.

SMILES | system | setting | AUC(0-t)
Cn1ccnc1N1CCN(CC2CCN(c3nccc4[nH]c(-c5cc(F)cc(F)c5)nc34)CC2)CC1 | BALB/c mouse, blood | oral, 20 mg/kg | 19 µM·h
COc1nc(-c2cc(C)c(N[C@@H](C)c3c(F)cc(F)cc3F)nn2)ccc1-n1cnc(C)c1 | male CD-1 mouse, plasma | oral, 5 mg/kg, single dose | 7960 ng·h/mL
O=S(=O)(c1ccc(-c2ccc3nccc(Nc4ccncn4)c3c2)cc1)N1CCOCC1 | female BALB/c mouse, plasma | intraperitoneal, 10 mg/kg | 9510 ng·h/mL
Fc1ccc(-c2nc3c(N4CCC(CN5CCOCC5)CC4)nccc3[nH]2)cc1F | mouse, blood | intravenous, 2 mg/kg | 4.17 µM·h
COc1ccc2nccc(N3CCc4c(cc(Cn5ccnc5)cc4-c4cn(C)nc4C(F)(F)F)C3=O)c2c1 | male CD-1 mouse, plasma | oral, 50 mg/kg | 33800 ng·h/mL
COc1ccc(C(O)COc2ccc(-c3csc(-c4ccc(OCC(O)c5ccc(OC)c(OC)c5)cc4)n3)cc2)cc1OC (stereo not drawn) | C57BL/6 mouse, plasma | oral, 10 mg/kg | 10000 ng·h/mL
CN1CCN(CC2CCN(c3nccc4[nH]c(-c5cc(F)cc(F)c5)nc34)CC2)CC1 | mouse, blood | intravenous, 2 mg/kg | 2.42 µM·h
CS(=O)(=O)CCNCc1ccc(-c2ccc3ncnc(Nc4ccc(OCc5cccc(F)c5)c(Cl)c4)c3c2)o1 | nude mouse, plasma | oral, 200 mg/kg, single dose | 234000 ng·h/mL
CN1CCC[C@H](CN2c3ccccc3Sc3ccccc32)C1.O=C(O)CCC(=O)O | mouse, plasma | oral, 64 mg/kg, single dose | 8750 ng·h/mL
Cc1ccc(NC(=O)c2ccc(CN3CCN(C)CC3)cc2)cc1Nc1nccc(-c2cncc(-c3oncc3C)c2)n1 | male C57BL/6 mouse, brain | oral, 100 mg/kg/day | 1170 ng·h/mL
NC(=O)c1cc(Oc2ccc(NC(=O)Nc3ccc(Cl)c(C(F)(F)F)c3)c(F)c2)cc[n+]1[O-] | mouse, plasma | oral, 10 mg/kg, single dose | 65 ng·h/mL
COc1cc(OC)c2nccc(N3CCc4c(cc(Cn5ccnc5)cc4-c4cn(C)nc4C(F)(F)F)C3=O)c2c1 | male CD-1 mouse, plasma | oral, 50 mg/kg | 60600 ng·h/mL
NS(=O)(=O)c1ccc(-c2cc(Nc3ccc(OC(F)(F)F)cc3)ncn2)cc1 | male BALB/c mouse, plasma | oral, 20 mg/kg | 9390 ng·h/mL
CCc1cc(OC)c2nccc(N3CCc4c(cc(Cn5ccnc5)cc4-c4cn(C)nc4C(F)(F)F)C3=O)c2c1 | male CD-1 mouse, plasma | oral, 150 mg/kg | 224000 ng·h/mL
CN1CCN(C2CCN(c3nccc4[nH]c(-c5cc(F)cc(F)c5)nc34)CC2)CC1 | mouse, blood | intravenous, 2 mg/kg | 1.95 µM·h
C=CC(=O)N1CC2CC(n3nc(-c4ccc(C(=O)Nc5ccccn5)cc4)c4c(N)ncnc43)CC2C1 (stereo not drawn) | SCID mouse, plasma | oral, 0.2 mg/kg | 8.63 ng·h/mL
CN1CCN(c2nccc3nc(-c4ccc(F)c(F)c4)[nH]c23)CC1 | mouse, blood | intravenous, 2 mg/kg | 3.58 µM·h
CNC(=O)c1cc(Oc2ccc(NC(=O)Nc3ccc(Cl)c(C(F)(F)F)c3)c(F)c2)ccn1 | male mouse, plasma | oral, 10 mg/kg, single dose | 18000 ng·h/mL
C[C@H]1[C@@H](O)O[C@@H]2O[C@@]3(C)CC[C@H]4[C@H](C)CC[C@@H]1[C@@]24OO3 | female SCID mouse, plasma | oral, 60 mg/kg | 382 ng·h/mL
Cc1ccc2cncc(N3CCc4c(cc(Cn5ccnc5)cc4-c4cn(C)nc4C(F)(F)F)C3=O)c2c1 | male CD-1 mouse, plasma | oral, 50 mg/kg | 36300 ng·h/mL

SMILES | system | setting | AUC(0-t)
CN1CCN(CC2CCN(c3cncc4[nH]c(-c5cc(F)cc(F)c5)nc34)CC2)CC1 | mouse, blood | intravenous, 2 mg/kg | 0.967 µM·h
CCOc1ccc(Cc2cc([C@@H]3O[C@H](CO)[C@@H](O)[C@H](O)[C@H]3O)ccc2Cl)cc1 | male C57BL/6 mouse, plasma | intravenous, 1 mg/kg | 680 ng·h/mL
CC(C)(Nc1nc(-c2ccccn2)nc2ccccc12)c1ccccn1 | female BALB/c mouse, plasma | intravenous, 1 mg/kg | 1450 ng·h/mL
CNC(=O)c1cc(OC)cc2c(N3CCc4c(cc(Cn5ccnc5)cc4-c4cn(C)nc4C(F)(F)F)C3=O)ccnc12 | male CD-1 mouse, plasma | intravenous, 3 mg/kg | 3300 ng·h/mL
FC(F)(F)Oc1ccc(Nc2cc(-c3cn[nH]c3)ncn2)cc1 | male BALB/c mouse, plasma | oral, 20 mg/kg | 6110 ng·h/mL
CC(C)(C)c1cc(NC(=O)Nc2ccc(Oc3ccnc4[nH]c(=O)cnc34)cc2F)n(-c2ccccc2)n1 | BALB/c mouse, plasma | oral, 10 mg/kg | 416 µM·h
CN1CCC(N2CCN(c3nccc4[nH]c(-c5ccc(F)c(F)c5)nc34)CC2)CC1 | mouse, blood | intravenous, 2 mg/kg | 6.77 µM·h
CC=Cc1ccc(O)c(OC)c1 | mouse, plasma | intranasal, 100 mg/kg | 9980 ng·h/mL
CCc1cc(C(=O)NC)c2nccc(N3CCc4c(cc(Cn5ccnc5)cc4-c4cn(C)nc4C(F)(F)F)C3=O)c2c1 | male CD-1 mouse, plasma | oral, 50 mg/kg | 122000 ng·h/mL
CN1C(=O)c2ccccc2[S@+]([O-])c2ccc(C(=O)NCCc3cccs3)cc21 | male C57BL/6 mouse, plasma | intraperitoneal, 30 mg/kg, single dose | 7800 ng·h/mL
CNCCN(C)c1cc(C#N)cc(CCc2cc(C)cc(N)n2)c1 | male BALB/c mouse, plasma | oral, 10 mg/kg | 162 ng·h/mL
COc1nc(-c2cc(C)c(N[C@@H](C)c3ccc(F)cc3)nn2)ccc1-n1cnc(C)c1 | male CD-1 mouse, plasma | oral, 5 mg/kg, single dose | 12700 ng·h/mL
CC[C@H](C)[C@@H]1NC(=O)[C@@](C)(NC(=O)[C@H](CCCNC(=N)N)NC(=O)[C@H](CC(C)C)NC(=O)[C@@H](NC(=O)[C@H](CCC(N)=O)NC(=O)[C@H](CC(C)C)NC(C)=O)[C@@H](C)O)CCCC=CCCC[C@@](C)(C(=O)N[C@@H](CC(C)C)C(=O)N[C@@H](Cc2ccc3ccccc3c2)C(N)=O)NC(=O)[C@H](CCCNC(=N)N)NC(=O)[C@H](CCC(N)=O)NC1=O | male BALB/c mouse, plasma | subcutaneous, 10 mg/kg | 140000 ng·h/mL
Cc1c2c(n(-c3ccc(F)cc3Cl)c1-c1ccc(OS(=O)(=O)CCC(F)(F)F)cc1)CCN(N1CCCCC1)C2=O | mouse, plasma | oral, 6 µmol/kg, single dose | 0.89 µM·h
CSc1cc(Oc2ccnc3[nH]c(=O)cnc23)ccc1NC(=O)Nc1cc(C(C)(C)C)nn1-c1ccccc1 | BALB/c mouse, plasma | intravenous, 2 mg/kg | 95 µM·h
Cc1c2c(n(-c3ccc(Cl)cc3Cl)c1-c1ccc(OS(=O)(=O)CCC(F)(F)F)cc1)CCN(N1CCCCC1)C2=O | mouse, plasma | oral, 6 µmol/kg, single dose | 3.6 µM·h
CCOC(=O)c1sc(Nc2ncccn2)nc1-c1ccccn1 | male CD-1 mouse, plasma | intravenous, 2 mg/kg | 448 ng·h/mL
Cc1nc(-c2cnc(NC(C)C)n(C)c2=O)ccc1Oc1ccnc(-c2cnn(C)c2)c1 | female mouse, plasma | oral, 7.5 mg/kg, single dose | 52600 ng·h/mL
COc1nc(-c2cc(C)c(N[C@@H](C)c3cc(F)cc(F)c3)nn2)ccc1-n1cnc(C)c1 | male CD-1 mouse, plasma | intravenous, 1 mg/kg, single dose | 1940 ng·h/mL
